The text below walks through data of paper PMC6648814 (ACS Omega, 2019).

A value given as a limit tells only on which side of the number the result lay.

Usually Ki stands for a measure of affinity in units of concentration, obtained from inhibition or displacement. A high value points to lower affinity. In general, IC50 refers to the point on the concentration scale where inhibition reaches its midpoint. Read a low IC50 as greater potency in that assay. For orientation: solubility means the concentration that dissolves in the medium under given conditions. Low values mean little dissolved substance, high ones much dissolved substance. As a reminder, the Hill coefficient is a measure of the steepness of the concentration-response curve. Usually Km stands for the substrate concentration at which the rate is half of its maximum.

For data set [1], the target named is T1, DfrB4 (Escherichia coli, UniProt Q8VNN1).
T1 sequence (Q8VNN1 1-78): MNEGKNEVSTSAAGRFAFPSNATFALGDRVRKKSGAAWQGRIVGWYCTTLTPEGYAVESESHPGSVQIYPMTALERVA
Nature of the data set: DfrB4 inhibition, kinetic assay. The data set is classed as biochemical.

For data set [2], the target named is T2, hDfr (Homo sapiens, UniProt P00374).
T2 sequence (P00374 1-187): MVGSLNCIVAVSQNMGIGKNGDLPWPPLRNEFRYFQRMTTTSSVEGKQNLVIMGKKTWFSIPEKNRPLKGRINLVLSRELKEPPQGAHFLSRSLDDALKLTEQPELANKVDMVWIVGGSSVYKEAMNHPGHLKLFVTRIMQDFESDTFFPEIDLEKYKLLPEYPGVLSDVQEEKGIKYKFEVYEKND
Put plainly: human Dfr inhibition, kinetic assay. Conditions: for inhibition of hDfr (in words): selectivity. The data set is classed as biochemical. Put shortly:
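His6-tagged human Dfr, purified by nickel affinity (stepwise imidazole in 0.1 M potassium phosphate, pH 8.0), then gel filtration in 0.1 M potassium phosphate, pH 7.5. Protein quantified by Bio-Rad assay. Kinetic assay at pH 7. Test compound tested up to the highest concentration that absorbance and precipitation allowed. IC50 determined per earlier method, with Ki calculated from IC50.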

In data set [3] the target is T3, DfrB1 (Escherichia coli, UniProt P00383).
T3 sequence (P00383 1-78): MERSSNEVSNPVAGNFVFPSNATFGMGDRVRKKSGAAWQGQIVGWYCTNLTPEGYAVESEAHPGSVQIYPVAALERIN
Nature of the data set: DfrB1 inhibition, spectrophotometric kinetic assay. The following applies: for IC50: DfrB1 IC50, pH 7; for inhibition of DfrB1 (in words): at the highest concentration that could be assayed; for fold change of DfrB1 Ki relative to 1: greater Ki / weaker than 1; for Hill coefficient: DfrB1 inhibition, Hill plot. The class given is biochemical.

The nature of data set [4]: Solubility limit in assay medium. The class given is physicochemical. The following applies: 10% DMSO, aqueous with cosolvent or surfactant or cyclodextrin.
The target in data set [5] is apo-DfrB1. Conditions: read-out: Kd1; binding on the apo-DfrB1; cited from earlier work.
Data set [6] deals with T3, DfrB1. The following applies: DfrB1 substrate KM; cited from earlier work.
The test system of data set [7] is E. coli expressing DfrB4. The following applies: highest TMP concentration dissolved in the medium, 600 μg/mL; cited from earlier work.

For the compound `O=C(O)c1ccc2[nH]c(-c3ccc(OCCC(O)COc4ccc(-c5nc6cc(C(=O)O)ccc6[nH]5)cc4)cc3)nc2c1` (stereo not shown) [Compound 3], the Ki in data set [1] is 3.9 ± 0.9 µM. Further, in data set [2], the IC50 was more than 500 µM and the “inhibition of hDfr (in words)” value is on record as “no inhibition”. In data set [3], this compound showed a Ki of 3.5 ± 1.7 µM and an IC50 of 110 ± 10 µM.

Take `O=C(O)c1ccc2[nH]c(-c3ccc(OC/C=C/COc4ccc(-c5nc6cc(C(=O)O)ccc6[nH]5)cc4)cc3)nc2c1` [Compound 10]: in data set [2], the IC50 was more than 400 µM and the “inhibition of hDfr (in words)” value is “did not inhibit”. In data set [3], the affinity, expressed as Ki, was 2.8 ± 0.8 µM and half-maximal inhibition (IC50) required 90 ± 20 µM.

As for `O=C(O)c1ccc2[nH]c(-c3ccc(OCc4ccc(COc5ccc(-c6nc7cc(C(=O)O)ccc7[nH]6)cc5)cc4)cc3)nc2c1` [Compound 11], the solubility in data set [4] is not above 100 µM. In addition, in data set [2], the 50% inhibitory concentration (IC50) is more than 100 µM and the “inhibition of hDfr (in words)” value is “did not inhibit”. Further, in data set [3], affinity was put at a Ki of 6.1 µM.

In data set [3], `O=C(O)c1ccc(OCCCCCCOc2ccc(C(=O)O)cc2)cc1` [Compound 12] registered an IC50 of more than 500 µM.

Consider `O=C(O)c1ccc(OCCCCCCCCCCCCOc2ccc(C(=O)O)cc2)cc1` [Compound 15], for which, in data set [3], the IC50 is more than 250 µM.

Regarding `O=C(O)Cc1ccc(OCCCCCCOc2ccc(CC(=O)O)cc2)cc1` [Compound 16], in data set [3], the IC50 was more than 500 µM and the “inhibition of DfrB1 (in words)” value is reported as “No inhibition was observed”.

Regarding `O=C(O)CCc1ccc(OCCCCOc2ccc(CCC(=O)O)cc2)cc1` [Compound 17], in data set [3], the IC50 was more than 200 µM and the “inhibition of DfrB1 (in words)” value is recorded as “No inhibition was observed”.

Regarding `O=C(O)c1ccc2cc(-c3ccc(OCCCCCCCCOc4ccc(-c5ccc6cc(C(=O)O)ccc6c5)cc4)cc3)ccc2c1` [Compound 18], in data set [3], the IC50 is more than 200 µM and the “inhibition of DfrB1 (in words)” value is on record as “abolished inhibition”.

Consider `O=C(O)c1ccc2[nH]c(-c3cccc(OCC(O)COc4cccc(-c5nc6cc(C(=O)O)ccc6[nH]5)c4)c3)nc2c1` [Compound 19], for which the IC50 in data set [2] is more than 500 µM. In addition, in data set [3], the Ki stood at 12 ± 3 µM, the IC50 was found to be 400 ± 100 µM and the “fold change of DfrB1 Ki relative to 1” value stood at 3 fold.

Take `O=C(O)c1ccc2nc(-c3ccc(OCCC(O)COc4ccc(-c5nc6ccc(C(=O)O)cc6[nH]5)cc4Br)c(Br)c3)[nH]c2c1` (stereo not shown) [Compound 20b]: the Ki in data set [1] stood at 3.7 ± 0.7 µM; in data set [3] it was 2.6 ± 0.7 µM. In addition, the half-inhibitory concentration (IC50) in data set [2] is more than 400 µM; in data set [3], 80 ± 20 µM.

With `O=C(O)c1ccc2nc(-c3ccc(OCCCOc4ccc(-c5nc6ccc(C(=O)O)cc6[nH]5)cc4Br)c(Br)c3)[nH]c2c1` [Compound 21], the IC50 in data set [2] was more than 400 µM; in data set [3], 60 ± 20 µM. In data set [3], this compound had a Ki of 1.7 ± 0.6 µM.

Turning to `O=C(O)c1ccc2nc(-c3ccc(OCC(COc4ccc(-c5nc6ccc(C(=O)O)cc6[nH]5)cc4)(COc4ccc(-c5nc6ccc(C(=O)O)cc6[nH]5)cc4)COc4ccc(-c5nc6ccc(C(=O)O)cc6[nH]5)cc4)cc3)[nH]c2c1` [Compound 31], the Ki in data set [1] came to 1.9 ± 0.5 µM. For the same compound, in data set [3], the Ki came to 1.1 ± 0.3 µM, the “fold lower DfrB1 Ki than the best inhibitors” value is recorded as 2- to 12 fold and the Hill coefficient amounted to 1.1 ± 0.4.

Compound `O=C(O)c1ccc2[nH]c(-c3ccc(OCc4ccccc4COc4ccc(-c5nc6cc(C(=O)O)ccc6[nH]5)cc4)cc3)nc2c1` [Compound 33] registered an inhibitory constant (Ki) in data set [1] of 11 ± 1.3 µM. In data set [2], the “inhibition of hDfr (in words)” value is on record as “no inhibition”. Besides, in data set [3], the Ki was 7.4 ± 2.7 µM, the Hill coefficient is recorded as 1.1 ± 0.1 and the “fold change of DfrB1 Ki relative to 1” value was determined as 2 fold. Further, the “mode of inhibition (Dixon plot)” value in data set [3] (varying NADPH, saturating DHF, with respect to NADPH binding) was “competitive”.

In the case of `Nc1nc(=O)c2c([nH]1)NCC(CNc1ccc(C(=O)N[C@@H](CCC(=O)O)C(=O)O)cc1)=N2` [DHF, dihydrofolate], the Kd in data set [5] is 120 µM.

Regarding `NC(=O)C1=CN([C@@H]2O[C@H](COP(=O)(O)OP(=O)(O)OC[C@H]3O[C@@H](n4cnc5c(N)ncnc54)[C@H](OP(=O)(O)O)[C@@H]3O)[C@@H](O)[C@H]2O)C=CC1` [NADPH], the Km is 2.8 ± 0.6 µM in data set [1] (DfrB4 substrate KM) and 1.6 ± 0.02 µM in data set [6]. In addition, in data set [5], the Kd was 2.5 µM.

On to `COc1cc(Cc2cnc(N)nc2N)cc(OC)c1OC` [TMP, Trimethoprim, reference compound], for which the figures for the Ki in data set [1] and in data set [3] were 550 µM and 600 µM, respectively. Also, the “TMP resistance conferred by DfrB4 expression” value in data set [7] was “complete resistance”.
